Measurements as given in ChEMBL document CHEMBL3526048, “In vitro metabolism of rivoglitazone, a novel peroxisome proliferator-activated receptor γ agonist, in rat, monkey, and human liver microsomes and freshly isolated hepatocytes” (Drug Metab Dispos, 2011).

Assays:
[1] = biological target: T1, UDP-glucuronosyltransferase 1A3 (Homo sapiens, UniProt P35503); assay: Activity of human UGT1A3 expressed in microsomes isolated from baculovirus infected insect cell assessed as enzyme-mediated compound formation treated with [14C]-rivoglitazone at 20 uM after 4 hrs by radio-HPLC/LC-MS/MS analysis in presence of UDPGA, UDPGA/SAM
T1 sequence (P35503 whole entry): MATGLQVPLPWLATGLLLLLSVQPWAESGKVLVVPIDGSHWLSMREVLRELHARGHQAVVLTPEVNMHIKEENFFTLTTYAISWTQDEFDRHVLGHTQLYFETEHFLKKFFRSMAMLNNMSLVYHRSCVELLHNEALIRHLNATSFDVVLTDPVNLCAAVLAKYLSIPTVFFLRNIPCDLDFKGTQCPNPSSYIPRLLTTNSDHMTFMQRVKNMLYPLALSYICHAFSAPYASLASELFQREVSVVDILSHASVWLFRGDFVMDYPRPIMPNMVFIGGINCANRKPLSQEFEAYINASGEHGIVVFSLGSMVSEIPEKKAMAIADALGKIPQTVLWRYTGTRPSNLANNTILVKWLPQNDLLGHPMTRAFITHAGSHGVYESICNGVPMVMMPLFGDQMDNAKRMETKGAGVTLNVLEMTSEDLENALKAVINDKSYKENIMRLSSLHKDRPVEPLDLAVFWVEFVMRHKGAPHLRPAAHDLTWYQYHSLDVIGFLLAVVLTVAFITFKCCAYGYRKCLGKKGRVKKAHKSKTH

[2] = biological target: T2, UDP-glucuronosyltransferase 2B4 (Homo sapiens, UniProt P06133); assay: Activity of human UGT2B4 expressed in microsomes isolated from baculovirus infected insect cell assessed as enzyme-mediated 2-mercapto-3-(4-((6-methoxy-1-methyl-1H-benzo[d]imidazol-2-yl)methoxy)phenyl)propanoic acid formation at 20 uM after 4 hrs by radio-HPLC/LC-MS/MS analysis in presence of UDPGA; format: ADME
T2 sequence (P06133 whole entry): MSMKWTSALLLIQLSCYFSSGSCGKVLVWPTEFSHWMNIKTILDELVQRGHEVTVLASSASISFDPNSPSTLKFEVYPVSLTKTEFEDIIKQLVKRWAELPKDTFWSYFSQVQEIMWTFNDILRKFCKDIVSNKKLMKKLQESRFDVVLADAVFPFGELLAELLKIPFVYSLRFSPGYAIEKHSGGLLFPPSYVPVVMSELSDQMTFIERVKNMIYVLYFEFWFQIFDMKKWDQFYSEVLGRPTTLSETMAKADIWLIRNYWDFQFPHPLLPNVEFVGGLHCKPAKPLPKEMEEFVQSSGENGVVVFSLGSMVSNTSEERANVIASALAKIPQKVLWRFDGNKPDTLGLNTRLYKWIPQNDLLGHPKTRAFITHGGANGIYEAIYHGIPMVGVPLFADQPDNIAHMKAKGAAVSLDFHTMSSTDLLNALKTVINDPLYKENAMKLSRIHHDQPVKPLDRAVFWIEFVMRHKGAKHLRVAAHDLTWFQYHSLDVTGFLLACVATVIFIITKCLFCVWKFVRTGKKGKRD

[3] = Drug metabolism in monkey hepatocytes assessed as formation of (2S,3S,4S,5R,6R)-6-((1-carboxy-2-(4-((6-methoxy-1-methyl-1H-benzo[d]imidazol-2-yl)methoxy)phenyl)ethylthio)carbonylamino)-3,4,5-trihydroxytetrahydro-2H-pyran-2-carboxylic acid at 30 uM after 3 hrs by radio-HPLC/LC-MS/MS analysis in presence of UDPGA and UDPGA/SAM; details: cynomolgus monkey
[4] = Drug metabolism in po dosed monkey liver microsomes assessed as formation of 5-(4-((6-methoxy-1H-benzo[d]imidazol-2-yl)methoxy)benzyl)thiazolidine-2,4-dione; format: ADME, Macaca mulatta; details: rhesus monkey
[5] = Drug metabolism in rat hepatocytes assessed as formation of 2-mercapto-3-(4-((6-methoxy-1-methyl-1H-benzo[d]imidazol-2-yl)methoxy)phenyl)propanoic acid at 30 uM after 3 hrs by radio-HPLC/LC-MS/MS analysis in presence of UDPGA, UDPGA/SAM and NADPH-generating system; format: ADME, cell-based, Hepatocyte
Cytochrome P450 2C9 = Cytochrome P450 2C9 (Homo sapiens, UniProt P11712); assay: Activity of human CYP2C9 expressed in microsomes isolated from baculovirus infected insect cell assessed as enzyme-mediated 2-mercapto-3-(4-((6-methoxy-1-methyl-1H-benzo[d]imidazol-2-yl)methoxy)phenyl)propanamide formation at 20 uM after 2 hrs by radio-HPLC/LC-MS/MS analysis in presence of NADPH-generating system and NADPH-generating system/SAM; format: ADME
Cytochrome P450 2C19 = Cytochrome P450 2C19 (Homo sapiens, UniProt P33261); assay: Activity of human CYP2C19 expressed in microsomes isolated from baculovirus infected insect cell assessed as enzyme-mediated (2S,3S,4S,5R,6R)-6-((1-carboxy-2-(4-((6-methoxy-1-methyl-1H-benzo[d]imidazol-2-yl)methoxy)phenyl)ethylthio)carbonylamino)-3,4,5-trihydroxytetrahydro-2H-pyran-2-carboxylic acid formation at 20 uM after 2 hrs by radio-HPLC/LC-MS/MS analysis in presence of NADPH-generating system/SAM; format: ADME
Cytochrome P450 2D6 [6] = biological target: T3, Cytochrome P450 2D6 (Homo sapiens, UniProt P10635); assay: Activity of human CYP2D6 expressed in microsomes isolated from baculovirus infected insect cell assessed as enzyme-mediated 2-amino-3-((1-carboxy-2-(4-((6-methoxy-1-methyl-1H-benzo[d]imidazol-2-yl)methoxy)phenyl)ethyl)disulfanyl)propanoic acid formation at 20 uM after 2 hrs by radio-HPLC/LC-MS/MS analysis; format: ADME
Procedure, shortened: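 Baculovirus-insect-cell microsomes expressing the human CYP (1 mg/ml protein) were incubated with [14C]rivoglitazone (20 μM) in 50 mM potassium phosphate (pH 7.4) or 100 mM Tris-HCl (pH 7.5) with an NADPH-generating system (2 mM NADP+, 20 mM glucose 6-phosphate, 2 units/ml G6PDH, 10 mM MgCl2) for 2 h at 37°C. Insect-cell control supersomes served as the control. Reactions were stopped with acetonitrile, and the concentrated supernatants were analysed by radio-HPLC, LC-MS and LC-MS/MS.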

[7] = biological target: T1, UDP-glucuronosyltransferase 1A3; assay: Activity of human UGT1A3 expressed in microsomes isolated from baculovirus infected insect cell assessed as enzyme-mediated 2-mercapto-3-(4-((6-methoxy-1-methyl-1H-benzo[d]imidazol-2-yl)methoxy)phenyl)propanoic acid formation at 20 uM after 4 hrs by radio-HPLC/LC-MS/MS analysis in presence of UDPGA, UDPGA/SAM and NADPH-generating system in presence of UDPGA and UDPGA/SAM; format: ADME
Procedure, shortened: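 Alamethicin (50 μg/mg protein, 15 min on ice) pretreated expressed human UGT microsomes (1 mg/ml protein) from baculovirus-infected insect cells. Incubation with [¹⁴C]rivoglitazone (20 μM) in 100 mM Tris-HCl (pH 7.5) with 10 mM MgCl₂, started by 5 mM UDPGA, 4 h at 37°C with shaking. UGT insect-cell control supersomes were run alongside. Acetonitrile stop, concentrated supernatant analysed by radio-HPLC, LC-MS and LC-MS/MS.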

Liver microsome = assay: Drug metabolism in Sprague-Dawley rat liver microsomes assessed as formation of 3-(4-((6-methoxy-1-methyl-1H-benzo[d]imidazol-2-yl)methoxy)phenyl)-2-(methylthio)propanoic acid at 20 uM after 2 to 4 hrs by radio-HPLC/LC-MS/MS analysis in presence of NADPH-generating system/SAM and UDPGA/SAM; format: ADME
Cytochrome P450 2D6 [8] = biological target: T3, Cytochrome P450 2D6; assay: Activity of human CYP2D6 expressed in microsomes isolated from baculovirus infected insect cell assessed as enzyme-mediated 3-(4-((6-methoxy-1-methyl-1H-benzo[d]imidazol-2-yl)methoxy)phenyl)-2-(methylthio)propanamide formation at 20 uM after 2 hrs by radio-HPLC/LC-MS/MS analysis in presence of NADPH-generating system/SAM; format: ADME

T3 sequence (P10635 whole entry): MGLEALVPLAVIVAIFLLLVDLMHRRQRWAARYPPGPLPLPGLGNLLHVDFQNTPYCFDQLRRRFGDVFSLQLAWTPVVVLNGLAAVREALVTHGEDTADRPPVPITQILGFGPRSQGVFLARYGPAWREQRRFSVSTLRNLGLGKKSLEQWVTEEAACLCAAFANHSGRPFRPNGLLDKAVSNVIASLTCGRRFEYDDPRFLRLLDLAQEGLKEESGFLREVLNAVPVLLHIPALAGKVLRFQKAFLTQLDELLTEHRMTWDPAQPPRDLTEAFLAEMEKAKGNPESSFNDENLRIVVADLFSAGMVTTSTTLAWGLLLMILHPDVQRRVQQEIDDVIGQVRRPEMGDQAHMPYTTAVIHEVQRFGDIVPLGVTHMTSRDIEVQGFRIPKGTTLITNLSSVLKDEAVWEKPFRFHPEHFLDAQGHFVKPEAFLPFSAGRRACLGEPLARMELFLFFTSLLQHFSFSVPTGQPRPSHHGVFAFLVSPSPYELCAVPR
Sequence of Cytochrome P450 2C9 (P11712 whole entry): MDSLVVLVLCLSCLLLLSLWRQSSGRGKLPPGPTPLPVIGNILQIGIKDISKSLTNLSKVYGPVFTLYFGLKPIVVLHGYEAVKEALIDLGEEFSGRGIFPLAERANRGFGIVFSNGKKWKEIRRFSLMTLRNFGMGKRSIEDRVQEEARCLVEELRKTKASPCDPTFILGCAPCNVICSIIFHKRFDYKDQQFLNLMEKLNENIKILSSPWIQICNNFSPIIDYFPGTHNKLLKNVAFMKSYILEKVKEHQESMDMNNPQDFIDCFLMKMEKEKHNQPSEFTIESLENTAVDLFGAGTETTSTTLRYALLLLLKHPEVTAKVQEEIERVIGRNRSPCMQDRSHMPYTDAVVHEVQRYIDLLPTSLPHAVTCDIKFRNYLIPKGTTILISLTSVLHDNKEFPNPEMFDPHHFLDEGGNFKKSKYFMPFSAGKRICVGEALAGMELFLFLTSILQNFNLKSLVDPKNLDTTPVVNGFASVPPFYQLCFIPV
Sequence of Cytochrome P450 2C19 (P33261 whole entry): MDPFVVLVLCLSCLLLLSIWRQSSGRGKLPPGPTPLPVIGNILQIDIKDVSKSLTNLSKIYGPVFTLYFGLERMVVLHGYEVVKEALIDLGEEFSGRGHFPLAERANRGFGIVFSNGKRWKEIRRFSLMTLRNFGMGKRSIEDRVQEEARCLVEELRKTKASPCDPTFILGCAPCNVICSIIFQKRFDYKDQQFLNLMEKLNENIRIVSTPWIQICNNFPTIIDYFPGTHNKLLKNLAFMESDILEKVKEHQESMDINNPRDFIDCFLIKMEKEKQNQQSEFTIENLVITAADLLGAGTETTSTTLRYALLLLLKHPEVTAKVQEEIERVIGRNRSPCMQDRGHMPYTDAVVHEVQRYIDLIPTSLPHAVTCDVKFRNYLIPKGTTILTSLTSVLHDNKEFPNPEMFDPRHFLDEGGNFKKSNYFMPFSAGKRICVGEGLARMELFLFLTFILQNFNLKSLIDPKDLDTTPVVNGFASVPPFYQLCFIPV

In the case of `COc1ccc2nc(COc3ccc(CC(S)C(=O)O)cc3)n(C)c2c1` (stereo unspecified), the Drug metabolism [1] is reported as “metabolite_detected”.
With `COc1ccc2nc(COc3ccc(C[14CH]4SC(=O)NC4=O)cc3)n(C)c2c1.Cl` (racemic) the Drug metabolism [2] was “metabolite_not_detected”, the Drug metabolism [3] was “metabolite_detected” and the Drug metabolism [4] was “metabolite_detected”. For the same molecule, the Drug metabolism [5] was “metabolite_not_detected”, the Drug metabolism (Cytochrome P450 2C9) was “metabolite_detected” and the Drug metabolism (Cytochrome P450 2C19) was “metabolite_not_detected”. For the same molecule, the Drug metabolism (Cytochrome P450 2D6 [6]) was “metabolite_not_detected”, the Drug metabolism [7] was “metabolite_detected” and the Drug metabolism (Liver microsome) was “metabolite_detected”. For the same molecule, the Drug metabolism (Cytochrome P450 2D6 [8]) was “metabolite_not_detected”.
